Values after ≈ are worked out from the molar mass of the structure shown.
Key:
HOP-92 [1] = assay: Antiproliferative activity against human HOP-92 cells assessed as growth inhibition at 10 uM incubated for 48 hrs by SRB method; format: functional; settings: read-out: GI
Method in brief: (§1)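 NCI-60 one-dose screen at 10 μM. Cells were grown in RPMI 1640 with 5% FBS and 2 mM L-glutamine and plated at 5000–40 000 cells/well for 24 h. Drug exposure was 48 h at 37 °C, 5% CO2. Cells were fixed with TCA, stained with 0.4% SRB and read at 515 nm. Growth is expressed as percent of untreated control and time-zero plates.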

HOP-62 = assay: Antiproliferative activity against human HOP-62 cells assessed as growth inhibition at 10 uM incubated for 48 hrs by SRB method; format: functional; settings: read-out: GI; method in brief: as §1
NCI-H226 = assay: Antiproliferative activity against human NCI-H226 cells assessed as growth inhibition at 10 uM incubated for 48 hrs by SRB method; format: functional; settings: read-out: GI; method in brief: as §1
A549 = assay: Antiproliferative activity against human A549 cells assessed as growth inhibition at 10 uM incubated for 48 hrs by SRB method; format: functional; settings: read-out: GI; method in brief: as §1
U-251 = assay: Antiproliferative activity against human U-251 cells assessed as growth inhibition at 10 uM incubated for 48 hrs by SRB method; format: functional; settings: read-out: GI; method in brief: as §1
LOX IMVI = assay: Antiproliferative activity against human LOX IMVI cells assessed as growth inhibition at 10 uM incubated for 48 hrs by SRB method; format: functional; settings: read-out: GI; method in brief: as §1
NCI/ADR-RES = assay: Antiproliferative activity against human NCI-ADR-RES cells assessed as growth inhibition at 10 uM incubated for 48 hrs by SRB method; format: functional; settings: read-out: GI; method in brief: as §1
SK-OV-3 = assay: Antiproliferative activity against human SK-OV-3 cells assessed as growth inhibition at 10 uM incubated for 48 hrs by SRB method; format: functional; settings: read-out: GI; method in brief: as §1
786-0 = assay: Antiproliferative activity against human 786-0 cells assessed as growth inhibition at 10 uM incubated for 48 hrs by SRB method; format: functional; settings: read-out: GI; method in brief: as §1
UO-31 = assay: Antiproliferative activity against human UO-31 cells assessed as growth inhibition at 10 uM incubated for 48 hrs by SRB method; format: functional; settings: read-out: GI
Method in brief: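 NCI-60 one-dose screen at 10 μM. Cells grown in RPMI 1640 with 5% FBS and 2 mM L-glutamine, plated at 5000–40 000 cells/well and preincubated 24 h at 37 °C, 5% CO2. Drug exposure 48 h. Fixed with TCA and stained with 0.4% SRB, absorbance read at 515 nm. Percent growth calculated against untreated control and time-zero plates.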

DU-145 = assay: Antiproliferative activity against human DU-145 cells assessed as growth inhibition at 10 uM incubated for 48 hrs by SRB method; format: functional; settings: read-out: GI; method in brief: as §1
BT-549 = assay: Antiproliferative activity against human BT-549 cells assessed as growth inhibition at 10 uM incubated for 48 hrs by SRB method; format: functional; settings: read-out: GI; method in brief: as §1
MDA-MB-468 [2] = assay: Antiproliferative activity against human MDA-MB-468 cells assessed as growth inhibition at 10 uM incubated for 48 hrs by SRB method; format: functional; settings: read-out: GI; method in brief: as §1
MCF7 [3] = assay: Antiproliferative activity against human MCF7 cells assessed as growth inhibition at 10 uM incubated for 48 hrs by SRB method; format: functional; settings: read-out: GI; method in brief: as §1
SK-MEL-28 = assay: Antiproliferative activity against human SK-MEL-28 cells assessed as growth inhibition incubated for 48 hrs by SRB method; format: functional
Method in brief: (§2)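 NCI-60 five-dose screen at 0.01, 0.1, 1, 10 and 100 μM, triplicate wells per dose. Cells were in RPMI 1640 with 5% FBS and 2 mM L-glutamine, pre-grown 24 h and then treated for 48 h at 37 °C. Read-out was TCA fixation and SRB absorbance at 515 nm.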

M14 = assay: Antiproliferative activity against human M14 cells assessed as growth inhibition incubated for 48 hrs by SRB method; format: functional; method in brief: as §2
CAKI-1 = assay: Antiproliferative activity against human CAKI-1 cells assessed as growth inhibition incubated for 48 hrs by SRB method; format: functional; method in brief: as §2
SF-268 = assay: Antiproliferative activity against human SF-268 cells assessed as growth inhibition incubated for 48 hrs by SRB method; format: functional; method in brief: as §2
SN12C = assay: Antiproliferative activity against human SN12C cells assessed as growth inhibition incubated for 48 hrs by SRB method; format: functional; method in brief: as §2
UACC-257 = assay: Antiproliferative activity against human UACC-257 cells assessed as growth inhibition incubated for 48 hrs by SRB method; format: functional; method in brief: as §2
EKVX = assay: Antiproliferative activity against human EKVX cells assessed as growth inhibition incubated for 48 hrs by SRB method; format: functional; method in brief: as §2
NCI-H23 = assay: Antiproliferative activity against human NCI-H23 cells assessed as growth inhibition incubated for 48 hrs by SRB method; format: functional; method in brief: as §2
OVCAR-8 = assay: Antiproliferative activity against human OVCAR-8 cells assessed as growth inhibition incubated for 48 hrs by SRB method; format: functional; method in brief: as §2
SNB-75 = assay: Antiproliferative activity against human SNB-75 cells assessed as growth inhibition incubated for 48 hrs by SRB method; format: functional; method in brief: as §2
MDA-MB-468 [4] = assay: Antiproliferative activity against human MDA-MB-468 cells assessed as growth inhibition incubated for 48 hrs by SRB method; format: functional; method in brief: as §2
SK-MEL-2 = assay: Antiproliferative activity against human SK-MEL-2 cells assessed as growth inhibition incubated for 48 hrs by SRB method; format: functional; method in brief: as §2
UACC-62 = assay: Antiproliferative activity against human UACC-62 cells assessed as growth inhibition incubated for 48 hrs by SRB method; format: functional
Method in brief: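 NCI-60 five-dose screen at 0.01, 0.1, 1, 10 and 100 μM, triplicate wells per dose. Cells grown in RPMI 1640/5% FBS, preincubated 24 h, then exposed 48 h at 37 °C. TCA fixation, SRB stain, A515.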

MCF7 [5] = assay: Antiproliferative activity against human MCF7 cells assessed as growth inhibition incubated for 48 hrs by SRB method; format: functional; method in brief: as §2
HOP-92 [6] = assay: Antiproliferative activity against human HOP-92 cells assessed as growth inhibition incubated for 48 hrs by SRB method; format: functional; method in brief: as §2
SF-295 [7] = assay: Antiproliferative activity against human SF-295 cells assessed as growth inhibition incubated for 48 hrs by SRB method; format: functional; method in brief: as §2
PC-3 [8] = assay: Antiproliferative activity against human PC-3 cells assessed as growth inhibition incubated for 48 hrs by SRB method; format: functional; method in brief: as §2
Escherichia coli = assay: Antimicrobial activity against Escherichia coli ATCC 25922 by broth microdilution method
Candida albicans = assay: Antimicrobial activity against Candida albicans ATCC 10231 by broth microdilution method
Staphylococcus aureus [9] = assay: Antimicrobial activity against Staphylococcus aureus ATCC 29213 by broth microdilution method
RPMI-8226 = assay: Antiproliferative activity against human RPMI-8226 cells assessed as growth inhibition at 10 uM incubated for 48 hrs by SRB method; format: functional; settings: RPMI-8226, read-out: GI; method in brief: as §1
SF-295 [10] = assay: Antiproliferative activity against human SF-295 cells assessed as growth inhibition at 10 uM incubated for 48 hrs by SRB method; format: functional; settings: read-out: GI; method in brief: as §1
CCRF-CEM = assay: Antiproliferative activity against human CCRF-CEM cells assessed as growth inhibition at 10 uM incubated for 48 hrs by SRB method; format: functional; settings: read-out: GI; method in brief: as §1
K562 = assay: Antiproliferative activity against human K562 cells assessed as growth inhibition at 10 uM incubated for 48 hrs by SRB method; format: functional; settings: K562, read-out: GI; method in brief: as §1
NCI-H522 = assay: Antiproliferative activity against human NCI-H522 cells assessed as growth inhibition at 10 uM incubated for 48 hrs by SRB method; format: functional; settings: NCI-H522, read-out: GI; method in brief: as §1
T47D = assay: Antiproliferative activity against human T47D cells assessed as growth inhibition at 10 uM incubated for 48 hrs by SRB method; format: functional; settings: read-out: GI; method in brief: as §1
PC-3 [11] = assay: Antiproliferative activity against human PC-3 cells assessed as growth inhibition at 10 uM incubated for 48 hrs by SRB method; format: functional; settings: PC-3, read-out: GI; method in brief: as §1
KM12 = assay: Antiproliferative activity against human KM12 cells assessed as growth inhibition at 10 uM incubated for 48 hrs by SRB method; format: functional; settings: read-out: GI; method in brief: as §1
OVCAR-3 = assay: Antiproliferative activity against human OVCAR-3 cells assessed as growth inhibition at 10 uM incubated for 48 hrs by SRB method; format: functional; settings: read-out: GI; method in brief: as §1
Staphylococcus aureus [12] = assay: Antimicrobial activity against Staphylococcus aureus ATCC 29213; format: functional

O=c1ccc(/C=C/c2ccc(NC(=S)Nc3cccc(Br)c3)cc2)n[nH]1
inhibition of growth at 10 µM (HOP-92 [1]): 100%
inhibition of growth at 10 µM (HOP-62): 98.1%
inhibition of growth at 10 µM (NCI-H226): 88.2%
inhibition of growth at 10 µM (A549): 74%
inhibition of growth at 10 µM (U-251): 100%
inhibition of growth at 10 µM (LOX IMVI): 88.8%
inhibition of growth at 10 µM (NCI/ADR-RES): 85.7%
inhibition of growth at 10 µM (SK-OV-3): 82.6%
inhibition of growth at 10 µM (786-0): 88.2%
inhibition of growth at 10 µM (UO-31): 76.2%
inhibition of growth at 10 µM (DU-145): 91.5%
inhibition of growth at 10 µM (BT-549): 95.5%
inhibition of growth at 10 µM (MDA-MB-468 [2]): 88.1%
inhibition of growth at 10 µM (MCF7 [3]): 72.7%
GI50 (SK-MEL-28): 2000 nM
GI50 (M14): 2570 nM
GI50 (CAKI-1): 2570 nM
GI50 (SF-268): 2820 nM
GI50 (SN12C): 3020 nM
GI50 (UACC-257): 3240 nM
GI50 (EKVX): 3540 nM
GI50 (NCI-H23): 3540 nM
GI50 (OVCAR-8): 3470 nM
GI50 (SNB-75): 3980 nM
GI50 (MDA-MB-468 [4]): 1660 nM
GI50 (SK-MEL-2): 1860 nM
GI50 (UACC-62): 2340 nM
GI50 (MCF7 [5]): 2440 nM
GI50 (HOP-92 [6]): 2510 nM
GI50 (SF-295 [7]): 2690 nM
GI50 (PC-3 [8]): 3630 nM
MIC (Escherichia coli): 512 µg/mL (≈ 1200 µM)
MIC (Candida albicans): 512 µg/mL (≈ 1200 µM)
MIC (Staphylococcus aureus [9]): 128 µg/mL (≈ 300 µM)

O=C(Nc1ccc(-c2ccc(=O)[nH]n2)cc1)Nc1cccc(Cl)c1
inhibition of growth at 10 µM (RPMI-8226): 73.5%
inhibition of growth at 10 µM (MCF7 [3]): 64%
inhibition of growth at 10 µM (SF-295 [10]): 72.7%
inhibition of growth at 10 µM (CCRF-CEM): 72.9%
inhibition of growth at 10 µM (K562): 68.4%
inhibition of growth at 10 µM (NCI-H522): 73.5%
inhibition of growth at 10 µM (T47D): 74.7%
inhibition of growth at 10 µM (PC-3 [11]): 68%
inhibition of growth at 10 µM (KM12): 66.4%
inhibition of growth at 10 µM (OVCAR-3): 62.2%
MIC (Escherichia coli): > 1020 µg/mL
MIC (Candida albicans): > 1020 µg/mL
MIC (Staphylococcus aureus [9]): 256 µg/mL (≈ 751 µM)

O=C(Nc1ccc(Cl)cc1)Nc1ccc(Cl)c(Cl)c1 [TRICLOCARBAN]
MIC (Staphylococcus aureus [12]): 16 µg/mL (≈ 50.7 µM)
